Data on 6 molecules can be found in ChEMBL document CHEMBL1152300, “Ligand specificity of constitutive androstane receptor as probed by induced-fit docking and mutagenesis” (J Med Chem, 2008).

The target of data set [1] is T1, Nuclear receptor subfamily 1 group I member 3 (Mus musculus, UniProt O35627, F171L). Nature of the data set: Activation of mouse CAR F171L mutant expressed in HEK293 cells at 10 uM by mammalian one-hybrid assay. The class given is cell-based. The note with it: read-out: Activity. An outline of the steps:
(§1)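 GAL4-DBD fused to mouse CAR LBD (residues 118-358), wild-type or point mutant, cotransfected with UASx4-tk-luc reporter and pCMVβ into HEK293 cells. Cells were exposed to final 1 µM, 2 µM or 10 µM test chemical, or 0.1% v/v DMSO, for 24 h after transfection. Luciferase was normalized to β-galactosidase and set against empty GAL4 vector (=1.0). Mean ± standard deviation, three independent experiments.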

Data set [2] has as its target T2, Nuclear receptor subfamily 1 group I member 3 (Mus musculus, UniProt O35627, L212A). Nature of the data set: Effect on nuclear co-repressor receptor binding to mouse CAR L212A mutant […] at 10 uM by yeast two-hybrid assay. Format: cell-based. The following applies: read-out: Activity. An outline of the steps: (§2)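 Yeast two-hybrid: yeast expressing wild-type or mutant mouse CAR LBD plus SRC-1 or NCoR, selected on SD medium lacking Leu and Trp. Pooled colonies treated with DMSO or test chemical for 3.5 h. β-Galactosidase normalized to cell density. SRC-1 reference: wild-type + DMSO = 100. NCoR reference: 10 µM androstenol = 100. Mean ± SD, two independent determinations, each in triplicate.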

In data set [3] the target is T3, Nuclear receptor subfamily 1 group I member 3 (Mus musculus, UniProt O35627, Y336A). Nature of the data set: Enhancement of steroid receptor coactivator 1 binding to mouse CAR Y336A mutant […] at 10 uM by yeast two-hybrid assay. The class given is cell-based. Put shortly: as §2
T3 sequence (O35627 whole entry Y336A, the tested form may be a part): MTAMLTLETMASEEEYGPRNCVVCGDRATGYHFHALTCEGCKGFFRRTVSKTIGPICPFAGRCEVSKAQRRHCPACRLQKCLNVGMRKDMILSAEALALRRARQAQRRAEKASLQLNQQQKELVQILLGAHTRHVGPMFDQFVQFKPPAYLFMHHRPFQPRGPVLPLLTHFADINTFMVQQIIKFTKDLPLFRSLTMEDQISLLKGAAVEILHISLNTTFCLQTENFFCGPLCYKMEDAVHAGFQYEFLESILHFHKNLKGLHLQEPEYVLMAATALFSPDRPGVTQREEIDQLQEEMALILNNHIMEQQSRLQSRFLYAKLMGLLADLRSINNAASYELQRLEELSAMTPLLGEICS
The target in data set [4] is T4, Nuclear receptor subfamily 1 group I member 3 (Mus musculus, UniProt O35627, L353A). Nature of the data set: Decrease in mouse CAR L353A mutant activation expressed in HEK293 cells at 1 uM by mammalian one-hybrid assay. Format: cell-based. The note with it: read-out: Activity. Put shortly: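 GAL4 DBD fused to mouse CAR LBD (residues 118-358), wild type or point mutant, cotransfected with UASx4-tk-luc reporter and pCMVβ into HEK293 cells. Cells cultured with DMSO (0.1% v/v) or compound (final 1, 2 or 10 µM). Lysed 24 h post-transfection. Luciferase normalized to β-galactosidase, expressed relative to empty GAL4 vector (=1.0). Mean ± SD, three independent experiments.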
T4 sequence (O35627 whole entry L353A, the tested form may be a part): as the sequence (O35627 whole entry Y336A, the tested form may be a part) above, with A336Y, L353A counted along it

Data set [5] addresses T2, Nuclear receptor subfamily 1 group I member 3. Nature of the data set: Effect on nuclear co-repressor receptor binding to mouse CAR L212A mutant […] at 1 uM by yeast two-hybrid assay. Format: cell-based. The following applies: read-out: Activity. Put shortly:
(§3)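 Yeast expressing wild-type or mutant mouse CAR LBD plus NCoR, selected on SD plates lacking leucine and tryptophan. Pooled colonies treated with DMSO or compound for 3.5 h. β-Galactosidase activity normalized to cell density. Reference is 10 µM androstenol (=100). Mean ± SD of two independent determinations, each in triplicate.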

For data set [6], the target named is T5, Nuclear receptor subfamily 1 group I member 3 (Mus musculus, UniProt O35627, H213A). Nature of the data set: Effect on steroid receptor co-activator 1 binding to mouse CAR H213A mutant […] at 1 uM by yeast two-hybrid assay. Format: cell-based. The note with it: read-out: Activity. An outline of the steps:
(§4)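 Yeast expressing wild-type or mutant mouse CAR LBD plus SRC-1, selected on SD plates lacking leucine and tryptophan. Pooled colonies treated with DMSO or compound for 3.5 h. β-Galactosidase activity normalized to cell density. Reference is wild-type CAR + SRC-1 with DMSO (=100). Mean ± SD of two independent determinations, each in triplicate.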

Data set [7] addresses T6, Nuclear receptor subfamily 1 group I member 3 (Mus musculus, UniProt O35627, T350M). Nature of the data set: Decrease in steroid receptor coactivator 1 binding to mouse CAR T350M mutant […] at 1 uM by yeast two-hybrid assay. The class given is cell-based. The note with it: read-out: Activity. Put shortly: as §4
The target of data set [8] is T4, Nuclear receptor subfamily 1 group I member 3. Nature of the data set: Effect on nuclear co-repressor receptor binding to mouse CAR L353A mutant […] at 1 uM by yeast two-hybrid assay. Format: cell-based. The following applies: read-out: Activity. An outline of the steps:
as §3

The target in data set [9] is T3, Nuclear receptor subfamily 1 group I member 3. The following applies: HEK293, mouse, read-out: Activity.
For data set [10], the target named is Nuclear receptor subfamily 1 group I member 3 (Mus musculus, UniProt O35627, I252L). The following applies: HEK293, mouse.
Sequence of Nuclear receptor subfamily 1 group I member 3 (Mus musculus, UniProt O35627, I252L) (O35627 whole entry I252L): as the sequence (O35627 whole entry Y336A, the tested form may be a part) above, with I252L, A336Y counted along it
The target of data set [11] is T3, Nuclear receptor subfamily 1 group I member 3. The following applies: HEK293, mouse.
In data set [12] the target is T2, Nuclear receptor subfamily 1 group I member 3. Nature of the data set: Activation of mouse CAR L212A mutant expressed in HEK293 cells at 2 uM by mammalian one-hybrid assay. Format: cell-based. The following applies: hek293, 2 µM. An outline of the steps: as §1
Data set [13] concerns the target Nuclear receptor subfamily 1 group I member 3 (Mus musculus, UniProt O35627, S251L). Nature of the data set: Decrease in mouse CAR S251L mutant activation expressed in HEK293 cells at 2 uM by mammalian one-hybrid assay. The class given is cell-based. The following applies: read-out: Activity. An outline of the steps:
as §1

The target in data set [14] is T7, Nuclear receptor subfamily 1 group I member 3 (Mus musculus, UniProt O35627, L253F). Nature of the data set: Decrease in mouse CAR L253F mutant activation expressed in HEK293 cells at 2 uM by mammalian one-hybrid assay. Format: cell-based. The note with it: read-out: Activity. An outline of the steps: as §1
T7 sequence (O35627 whole entry L253F): as the sequence (O35627 whole entry Y336A, the tested form may be a part) above, with L253F, A336Y counted along it
Data set [15] concerns the target T8, Nuclear receptor subfamily 1 group I member 3 (Mus musculus, UniProt O35627, F171A). Nature of the data set: Effect on nuclear co-repressor receptor binding to mouse CAR F171A mutant […] at 2 uM by yeast two-hybrid assay. Format: cell-based. The following applies: read-out: Activity. Put shortly:
as §2

Data set [16] deals with T8, Nuclear receptor subfamily 1 group I member 3. Nature of the data set: Effect on steroid receptor co-activator 1 binding to mouse CAR F171A mutant […] at 2 uM by yeast two-hybrid assay. The class given is cell-based. The note with it: read-out: Activity. An outline of the steps:
as §2

Data set [17] addresses T9, Nuclear receptor subfamily 1 group I member 3 (Mus musculus, UniProt O35627, N175A). Nature of the data set: Decrease in nuclear co-repressor receptor binding to mouse CAR N175A mutant […] at 2 uM by yeast two-hybrid assay. The note with it: read-out: Activity. Format: cell-based. Put shortly: as §2
Data set [18] concerns the target T2, Nuclear receptor subfamily 1 group I member 3. Nature of the data set: Decrease in nuclear co-repressor receptor binding to mouse CAR L212A mutant […] at 2 uM by yeast two-hybrid assay. Format: cell-based. The following applies: read-out: Activity. Put shortly: as §2
Data set [19] shares this target. Nature of the data set: Enhancement of steroid receptor co-activator 1 binding to mouse CAR L212A mutant […] at 2 uM by yeast two-hybrid assay. The class given is cell-based. An outline of the steps:
as §2

Data set [20] addresses T5, Nuclear receptor subfamily 1 group I member 3. Nature of the data set: Enhancement of nuclear co-repressor receptor binding to mouse CAR H213A mutant […] at 2 uM by yeast two-hybrid assay. Format: cell-based. An outline of the steps:
as §2

Data set [21] addresses T7, Nuclear receptor subfamily 1 group I member 3. Nature of the data set: Decrease in nuclear co-repressor receptor binding to mouse CAR L253F mutant […] at 2 uM by yeast two-hybrid assay. Format: cell-based. The following applies: read-out: Activity. Put shortly: as §2
Data set [22] addresses T3, Nuclear receptor subfamily 1 group I member 3. Nature of the data set: Decrease in steroid receptor coactivator 1 binding to mouse CAR Y336A mutant […] at 2 uM by yeast two-hybrid assay. Format: cell-based. The following applies: read-out: Activity. An outline of the steps:
as §2

Data set [23] deals with T6, Nuclear receptor subfamily 1 group I member 3. Nature of the data set: Decrease in nuclear co-repressor receptor binding to mouse CAR T350M mutant […] at 2 uM by yeast two-hybrid assay. The class given is cell-based. The following applies: read-out: Activity. Put shortly:
as §2

Data set [24] deals with T9, Nuclear receptor subfamily 1 group I member 3. Nature of the data set: Decrease in steroid receptor coactivator 1 binding to mouse CAR N175A mutant […] at 10 uM by yeast two-hybrid assay. The following applies: read-out: Activity. The class given is cell-based. Put shortly: as §4
For data set [25], the target named is T1, Nuclear receptor subfamily 1 group I member 3. The note with it: HEK293, mouse.

T2 sequence (O35627 whole entry L212A, the tested form may be a part): as the sequence (O35627 whole entry Y336A, the tested form may be a part) above, with L212A, A336Y counted along it
T9 sequence (O35627 whole entry N175A): as the sequence (O35627 whole entry Y336A, the tested form may be a part) above, with N175A, A336Y counted along it
T5 sequence (O35627 whole entry H213A, the tested form may be a part): as the sequence (O35627 whole entry Y336A, the tested form may be a part) above, with H213A, A336Y counted along it
T8 sequence (O35627 whole entry F171A): as the sequence (O35627 whole entry Y336A, the tested form may be a part) above, with F171A, A336Y counted along it
T1 sequence (O35627 whole entry F171L, the tested form may be a part): as the sequence (O35627 whole entry Y336A, the tested form may be a part) above, with F171L, A336Y counted along it
T6 sequence (O35627 whole entry T350M): as the sequence (O35627 whole entry Y336A, the tested form may be a part) above, with A336Y, T350M counted along it
Sequence of Nuclear receptor subfamily 1 group I member 3 (Mus musculus, UniProt O35627, S251L) (O35627 whole entry S251L): as the sequence (O35627 whole entry Y336A, the tested form may be a part) above, with S251L, A336Y counted along it

As to `COc1ccc(C(=O)CCCc2ccccc2)cc1`, the activity at 10 µM in data set [1] and in data set [2] was below 50% in each case.
As for `COc1ccccc1CC(CC(=O)Cc1ccccc1)OC` (stereo not given), the Activity in [3] is on record as above 150%.
With `Clc1cnc(Oc2ccc(Oc3ncc(Cl)cc3Cl)cc2)c(Cl)c1`, the inhibition at 1 µM in data set [4] was 50%; in data set [7], at least 50%. Moreover, the activity at 1 µM in [5], in [6] and in data set [8] was below 50% each time.
As to `C[C@]12CC[C@@H](O)C[C@@H]1CC[C@@H]1[C@@H]2CC[C@]2(C)C=CC[C@@H]12` [ANDROSTENOL], the inhibition at 10 µM in data set [9] is below 50%. Moreover, the activity at 10 µM in data set [10] and in [11] was below 50% throughout.
Consider `Clc1ccccc1C(c1ccccc1)(c1ccccc1)n1ccnc1` [CLOTRIMAZOLE], for which the Activity is on record as below 50% in [12], “>= 50%” in [19] and above 150% in [20]. Also, the inhibition at 2 µM in data set [13] is below 50%; in data set [14], 50%; in data set [17], below 50%; in data set [18], at least 50%; in data set [21], at least 50%; in [22] it was at least 50%. For the same molecule, in data set [23], the inhibition at 2 µM is at least 50%. Moreover, the activity at 2 µM in data set [15] and in data set [16] was below 50% throughout.
As to `COc1ccc(C(c2ccc(OC)cc2)C(Cl)(Cl)Cl)cc1` [METHOXYCHLOR], the inhibition at 10 µM in data set [24] was at least 50%. Also, the activity at 10 µM in data set [25] is below 50%.
